The nature of one data set: Protein binding assay. In kind it is in vitro ADME. As to conditions: bovine, dialyzed fetal bovine serum.
Data set [1] can be described thus: Solubility study in deionized water. As to conditions: for Water Solubility: saturated solution in deionized water, osmometer.
A further data set in a line: Pharmacokinetic. The format is in vivo, mouse (C57BL/6). As to conditions: for AUC: C57BL/6, mouse, iv, 500 nmol.
The subject of a further data set is murine primary BMDM. In words: In vitro cytokine induction in bone marrow derived macrophages. As to conditions: for EC50: Mus musculus, BMDM, 18 h, read-out: EC50 BMDM; for Imax BMDM (IL-6 ng/ml): maximum level of IL-6 induction, 18 hours. The format is cell-based, mouse (C57BL/6). Summed up: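 Bone marrow-derived macrophages from C57BL/6 mice at 5×10^4 cells per well. Cells were given serially diluted test compound, from 50–100 mM DMSO stocks, for 18 h at 37°C, 5% CO2. Supernatant IL-6 was measured by ELISA, detection limit 15 pg/mL. Curves were fitted by nonlinear regression to give EC50 and maximal IL-6 induction. Representative of two independent experiments.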

Another data set concerns human B cells. The data set can be described thus: Human B cell proliferation. The format is cell-based. The following applies: human PBMC, four days. Summed up:
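Human PBMC from blood-bank buffy coats, from three donors. Cells were labelled with 10 μM CFSE in saline for 10 min, washed, then exposed to 1 or 10 μM test compound for four days. Cells were surface-stained for CD19. Proliferation of the CD19-gated B cells was scored by flow cytometry as CFSE dilution. Representative of two independent experiments.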

The test system of another data set is NFκB-bla Raw 264.7 cells. The data set can be described thus: In vitro NFkB activation using NFκB-bla Raw 264.7 cells. In kind it is cell-based, murine. The following applies: Mus musculus, RAW264.7, 16 h; for EC50: read-out: EC50 NFkB-RAW; for maximal fold induction: read-out: Imax NFkB-RAW (RR). Summed up: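 NFκB-bla RAW 264.7 cells at 5×10^4 per well in OptiMEM with 0.5% dialyzed FBS, 0.1 mM non-essential amino acids, 1 mM pyruvate, 10 mM HEPES pH 7.3 and penicillin/streptomycin. Test compound came from 10 or 50 mM DMSO stocks, was serially diluted in DMSO, then in medium.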

The next data set concerns C57BL/6 mice. The data set can be described thus: Pharmacodynamic. In kind it is in vivo, mouse (C57BL/6). As to conditions: 200 nmol i.v., all time points analyzed. Summed up:
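Female C57BL/6 mice, 5 per group, received 200 nmol test compound intravenously. Sera were collected 2, 4, 6, 24 and 48 h after injection and held at −20°C. IL-6 and TNF-α were measured by Luminex bead assay, with detection limits of 5 and 10 pg/mL. Means ± SEM of five mice were compared with vehicle and unconjugated ligand by one-way ANOVA with Bonferroni post hoc test.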

The next data set has as its system dialyzed serum proteins. In words: Protein binding assay. In kind it is in vitro ADME. The following applies: rapid equilibrium dialysis, dialyzed fetal bovine serum, UV 282 nm. For orientation: Equilibrium dialysis compares concentrations on both sides of a semipermeable membrane.
The next data set concerns human PBMC. In words: Cytokine induction by human PBMC. In kind it is cell-based. The following applies: 1 or 10 μM, 18 hours.

The term fraction unbound denotes the share of the substance not bound to proteins or other matrix. The AUC is the area under the concentration-time curve, a measure of exposure. A word on the EC50: it is the concentration needed to bring the measured effect to its halfway point.

“And” between values parts separate entries of the source, which are not always exact repeats. Equal entries are not always repeated. “Also recorded” adds a separate entry of the source.

The molecule `COCCOc1nc(N)c2nc(O)n(Cc3ccccc3)c2n1` [Compound 1V136, 9-benzyl-8-hydroxy-2-(2-methoxyethoxy) adenine, reference compound] gave a fraction unbound in the data set “Protein binding assay” of 0.332. Moreover, in [1] (deionized water), the “Water solubility (in words)” value is on record as “highly insoluble in aqueous solution”. Also, the AUC in the data set “Pharmacokinetic” (in vivo) is 1.62 µM·h. Further, in the data set with murine primary BMDM, the EC50 was found to be 0.36 ± 0.09 µM and the “Imax BMDM (IL-6 ng/ml)” value came out at 3.32 ± 0.54 ng/mL. In addition, the B cell proliferation result in the data set with human B cells (1 μM) is given as “induced strong B cell proliferation”. For the same molecule, in the data set on NFκB-bla Raw 264.7 cells, the EC50 came to 0.08 ± 0.01 µM and the maximal fold induction turned out to be 3.56 ± 0.38.
As for `COCCOc1nc(N)c2nc(O)n(Cc3ccc(C(=O)NCCOCCOCCOCCOCCOCCOCCOCCOCCOCCOCCN=[N+]=[N-])cc3)c2n1` [Compound 2a, 4-((6-amino-8-hydroxy-2-(2-methoxyethoxy)-9H-purin-9-yl)methyl)-N-(32-azido-3,6,9,12,15,18,21,24,27,30-decaoxadotriacontyl)benzamide], the “Serum cytokine levels (IL-6, TNF-α) compared to 1V136” value with C57BL/6 mice is given as “minimum induction of proinflammatory cytokines”. Further, in the data set on murine primary BMDM, the EC50 turned out to be 6.93 ± 3.54 µM and the “Imax BMDM (IL-6 ng/ml)” value came to 2.72 ± 0.34 ng/mL. In the data set with NFκB-bla Raw 264.7 cells, the EC50 was 5.91 ± 1.33 µM and the maximal fold induction is 3.55 ± 0.14.
For the molecule `COCCOc1nc(N)c2nc(O)n(Cc3ccc(C(=O)NCCOCCOCCOCCOCCOCCOCCOCCOCCOCCOCCN)cc3)c2n1` [Compound 2c, 4-((6-amino-8-hydroxy-2-(2-methoxyethoxy)-9H-purin-9-yl)methyl)-N-(32-amino-3,6,9,12,15,18,21,24,27,30-decaoxadotriacontyl)benzamide], the “Protein Binding (%)” value in the data set with dialyzed serum proteins was determined as 57.6 ± 1.2%. Further, in the data set with C57BL/6 mice, the “Serum cytokine levels (IL-6, TNF-α) compared to 1V136” value is “minimum induction of proinflammatory cytokines”. Besides, the “Cytokine induction (IL-6, TNF-α) in human PBMC (in words)” value with human PBMC is “higher potencies than the corresponding compounds with carboxyl-terminals”. In addition, in the data set on murine primary BMDM, the EC50 came to 2.24 ± 0.33 µM and the “Imax BMDM (IL-6 ng/ml)” value came out at 2.89 ± 0.49 ng/mL. In addition, in the data set on NFκB-bla Raw 264.7 cells, the EC50 is 1.16 ± 0.39 µM and the maximal fold induction is 3.23 ± 0.27.
In the case of `COCCOc1nc(N)c2nc(O)n(Cc3ccc(C(=O)NCCOCCOCCOCCOCCOCCOCCN=[N+]=[N-])cc3)c2n1` [Compound 1a, 4-((6-amino-8-hydroxy-2-(2-methoxyethoxy)-9H-purin-9-yl)methyl)-N-(20-azido-3,6,9,12,15,18-hexaoxaicosyl)benzamide], the “Serum cytokine levels (IL-6, TNF-α) compared to 1V136” value in the data set with C57BL/6 mice was “minimum induction of proinflammatory cytokines”. In addition, in the data set on murine primary BMDM, the EC50 came to 8.18 ± 1.91 µM and the “Imax BMDM (IL-6 ng/ml)” value came to 2.60 ± 0.49 ng/mL. In addition, in the data set with NFκB-bla Raw 264.7 cells, the EC50 amounted to 4.13 ± 0.97 µM and the maximal fold induction was 2.9 ± 0.06.
As for `COCCOc1nc(N)c2nc(O)n(Cc3ccc(C(=O)NCCOCCOCCOCCOCCOCCOCCN)cc3)c2n1` [Compound 1c, 4-((6-amino-8-hydroxy-2-(2-methoxyethoxy)-9H-purin-9-yl)methyl)-N-(20-amino-3,6,9,12,15,18-hexaoxaicosyl)benzamide], the “Protein Binding (%)” value with dialyzed serum proteins was determined as 51.3 ±6.4%. In addition, the “Serum cytokine levels (IL-6, TNF-α) compared to 1V136” value in the data set with C57BL/6 mice is “significantly less cytokine levels; also recorded: minimum induction of proinflammatory cytokines”. In addition, in the data set on human PBMC, the “Cytokine induction (IL-6, TNF-α) in human PBMC (in words)” value was “higher potencies than the corresponding compounds with carboxyl-terminals”. In the data set with murine primary BMDM, the EC50 turned out to be 3.9 ± 1.06 µM and the “Imax BMDM (IL-6 ng/ml)” value turned out to be 5.19 ± 1.96 ng/mL. Also, in the data set on NFκB-bla Raw 264.7 cells, the EC50 stood at 1.19 ± 0.2 µM and the maximal fold induction was found to be 3.27 ± 0.39.
As to `COCCOc1nc(N)c2nc(O)n(Cc3ccc(C(=O)NCCOCCOCCOCCOCCOCCOCCOCCOCCOCCOCCOCCOCCOCCOCCOCCOCCOCCOCCOCCN)cc3)c2n1` [Compound 3, 4-((6-amino-8-hydroxy-2-(2-methoxyethoxy)-9H-purin-9-yl)methyl)-N-(59-amino-3,6,9,12,15,18,21,24,27,30,33,36,39,42,45,48,51,54,57-nonadecaoxanonapentacontyl)benzamide], in the data set on dialyzed serum proteins, the “Protein Binding (%)” value was found to be 79.5 ± 1.35%. In the data set “Pharmacokinetic” (serum), this molecule had an AUC of 41.4 µM·h. For the same molecule, the “Maximum serum concentration compared to 1V136” value in “Pharmacokinetic” (C57BL/6 mice, i.v. 500 nmol) is recorded as “significantly higher maximum serum concentrations”. In the data set on murine primary BMDM, the EC50 came out at 1.79 ± 0.77 µM and the “Imax BMDM (IL-6 ng/ml)” value worked out at 4.10 ± 1.33 ng/mL. For the same molecule, in the data set with human B cells (1 and 10 μM, three donors), the B cell proliferation result is “induced B cell proliferation only at 10 μM”. For the same molecule, in the data set on NFκB-bla Raw 264.7 cells, the EC50 was found to be 0.9 ± 0.29 µM and the maximal fold induction came out at 3.58 ± 0.58.
For the molecule `COCCOc1nc(N)c2nc(O)n(Cc3ccc(C(=O)NCCOCCOCCOCCOCCOCCOCCn4cc(CCC(=O)O)nn4)cc3)c2n1` [Compound 1b, 3-(1-(1-(4-((6-amino-8-hydroxy-2-(2-methoxyethoxy)-9H-purin-9-yl)methyl)phenyl)-1-oxo-5,8,11,14,17,20-hexaoxa-2-azadocosan-22-yl)-1H-1,2,3-triazol-4-yl)propanoic acid], the “Water Solubility” value in [1] was 240 mOsm/kg and 240 ± 10 mOsm/kg. Also, in the data set on C57BL/6 mice, the “Serum cytokine levels (IL-6, TNF-α) compared to 1V136” value was “significantly less cytokine levels; also recorded: minimum induction of proinflammatory cytokines”. This molecule also gave an AUC in “Pharmacokinetic” (serum) of 5.93 µM·h. In the data set with murine primary BMDM, the EC50 is 10.6 ± 1.74 µM and the “Imax BMDM (IL-6 ng/ml)” value stood at 2.46 ± 0.36 ng/mL. The B cell proliferation result in the data set on human B cells (1 and 10 μM, three donors) is recorded as “minimally induced proliferation; also recorded: undetectable”. Also, in the data set with NFκB-bla Raw 264.7 cells, the EC50 was determined as 4.99 ± 0.7 µM and the maximal fold induction was 3.04 ± 0.23.
On to `COCCOc1nc(N)c2[nH]c(=O)n(Cc3ccc(C(=O)O)cc3)c2n1` [Compound 1V209, 4-{[6-Amino-2-(2-methoxyethoxy)-8-oxo-7H-purin-9(8H)-yl]methyl}benzoic Acid], for which, in data set [1], the “Water Solubility” value stood at 35 ±1 mOsm/kg.
Turning to `COCCOc1nc(N)c2nc(O)n(Cc3ccc(C(=O)NCCOCCOCCOCCOCCOCCOCCOCCOCCOCCOCCn4cc(CCC(=O)O)nn4)cc3)c2n1` [Compound 2b, 3-(1-(1-(4-((6-amino-8-hydroxy-2-(2-methoxyethoxy)-9H-purin-9-yl)methyl)phenyl)-1-oxo-5,8,11,14,17,20,23,26,29,32-decaoxa-2-azatetratriacontan-34-yl)-1H-1,2,3-triazol-4-yl)propanoic acid], the “Serum cytokine levels (IL-6, TNF-α) compared to 1V136” value with C57BL/6 mice is recorded as “significantly less cytokine levels; also recorded: minimum induction of proinflammatory cytokines”. Also, in the data set on murine primary BMDM, the EC50 is 4.42 ± 1.18 µM and the “Imax BMDM (IL-6 ng/ml)” value was found to be 2.79 ± 0.47 ng/mL. In addition, the B cell proliferation entry in the data set on human B cells (1 and 10 μM, three donors) is given as “minimally induced proliferation; also recorded: undetectable”. For the same molecule, in the data set with NFκB-bla Raw 264.7 cells, the concentration for a half-maximal effect (EC50) is 2.67 ± 0.75 µM and the maximal fold induction is 3.15 ± 0.23.

The record behind these values is paper PMC3063487 (Bioconjugate chemistry, 2011).
